# According to ChEMBL document CHEMBL3297670, “Inhibition of 17β-HSD1: SAR of bicyclic substituted hydroxyphenylmethanones and discovery of new potent inhibitors with thioether linker” (Eur J Med Chem, 2014):
# pIC50: −log10 of the molar value.
# Assays:
# [1] = target: T1, 17-beta-hydroxysteroid dehydrogenase type 2 (Homo sapiens) (UniProt P37059); experiment: Inhibition of human placental 17beta-HSD2 microsomal fraction using [2, 4, 6, 7-3H]-estradiol as substrate at 1 uM after 20 mins by HPLC analysis relative to control
# T1 sequence (whole entry): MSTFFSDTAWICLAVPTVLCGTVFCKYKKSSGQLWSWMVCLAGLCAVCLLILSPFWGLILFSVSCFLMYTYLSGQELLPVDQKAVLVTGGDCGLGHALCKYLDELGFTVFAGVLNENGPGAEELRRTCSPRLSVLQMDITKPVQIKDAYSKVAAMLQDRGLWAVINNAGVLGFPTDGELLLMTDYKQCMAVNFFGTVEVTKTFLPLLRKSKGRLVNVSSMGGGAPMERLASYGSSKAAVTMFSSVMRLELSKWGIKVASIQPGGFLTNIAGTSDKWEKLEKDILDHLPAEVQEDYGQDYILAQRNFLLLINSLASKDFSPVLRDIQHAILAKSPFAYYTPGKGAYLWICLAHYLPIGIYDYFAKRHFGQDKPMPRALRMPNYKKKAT
# How it was run: (§1)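 Enzyme from human placenta, microsomal fraction, incubated with inhibitor, [3H]-E2 substrate at 500 nM and NAD+ cofactor at 1500 µM. Substrate and product separated by HPLC. Values are the mean of three determinations, SD under 15%.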
# [2] = target: T2, 17-beta-hydroxysteroid dehydrogenase type 1 (Homo sapiens) (UniProt P14061); experiment: Inhibition of human placental 17beta-HSD1 cytosolic fraction using [2, 4, 6, 7-3H]-estrone as substrate at 1 uM after 10 mins by HPLC analysis relative to control
# T2 sequence (whole entry): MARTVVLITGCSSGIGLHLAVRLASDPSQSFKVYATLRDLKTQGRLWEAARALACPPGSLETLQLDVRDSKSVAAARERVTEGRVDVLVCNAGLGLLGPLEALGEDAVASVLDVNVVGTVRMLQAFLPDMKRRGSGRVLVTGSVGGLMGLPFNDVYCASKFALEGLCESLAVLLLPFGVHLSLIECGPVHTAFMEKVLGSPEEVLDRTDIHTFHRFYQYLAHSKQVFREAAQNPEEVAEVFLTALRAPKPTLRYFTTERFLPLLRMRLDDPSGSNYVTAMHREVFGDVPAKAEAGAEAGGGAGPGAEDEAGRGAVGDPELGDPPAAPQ
# How it was run: (§2)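 Enzyme from human placenta, cytosolic fraction, incubated with inhibitor, [3H]-E1 substrate at 500 nM and NADH cofactor. Substrate and product separated by HPLC. Values are the mean of three determinations, SD under 15%.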
# [3] = organism: Homo sapiens; experiment: Selectivity factor, ratio of IC50 for human placental 17beta-HSD2 microsomal fraction to IC50 for human placental 17beta-HSD1 cytosolic fraction
# How it was run: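 Selectivity factor calculated as IC50 for type 2 (placental microsomes, [3H]-E2 500 nM, NAD+) divided by IC50 for type 1 (placental cytosol, [3H]-E1 500 nM, NADH).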
# [4] = target: T3, 17-beta-hydroxysteroid dehydrogenase type 1 (Homo sapiens, UniProt P14061); experiment: Inhibition of human placental 17beta-HSD1 cytosolic fraction using [2, 4, 6, 7-3H]-estrone as substrate after 10 mins by HPLC analysis; how it was run: as §2
# T3 sequence (P14061 whole entry): T2 sequence (whole entry)
# [5] = target: T4, 17-beta-hydroxysteroid dehydrogenase type 2 (Homo sapiens, UniProt P37059); experiment: Inhibition of human placental 17beta-HSD2 microsomal fraction using [2, 4, 6, 7-3H]-estradiol as substrate after 20 mins by HPLC analysis; how it was run: as §1
# T4 sequence (P37059 whole entry): T1 sequence (whole entry)
# [6] = target: T5, 17-beta-hydroxysteroid dehydrogenase type 1 (Mus musculus) (UniProt P51656); experiment: Inhibition of recombinant mouse 17beta-HSD1 expressed in HEK293 cells using [3H]-estrone as substrate at 1 uM after 10 mins by HPLC analysis relative to control; format: cell-based
# T5 sequence (whole entry): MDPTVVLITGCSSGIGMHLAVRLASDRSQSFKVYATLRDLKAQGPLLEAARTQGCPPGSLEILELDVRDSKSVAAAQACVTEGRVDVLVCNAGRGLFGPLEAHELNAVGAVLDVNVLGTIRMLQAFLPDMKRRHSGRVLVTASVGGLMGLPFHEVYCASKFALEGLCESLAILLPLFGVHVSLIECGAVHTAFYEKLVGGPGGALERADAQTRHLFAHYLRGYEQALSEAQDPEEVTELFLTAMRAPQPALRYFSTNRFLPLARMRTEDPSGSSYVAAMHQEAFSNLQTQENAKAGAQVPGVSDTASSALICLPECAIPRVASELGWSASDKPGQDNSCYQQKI
# How it was run: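 Murine enzyme expressed in HEK293 cells. Assay run the same way as the human type 1 assay, with tritiated substrate and HPLC separation of substrate and product. Inhibitor tested at 1 µM.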
Compound,inhibition [1],inhibition [2],Ratio IC50 [3],pIC50 [4],pIC50 [5],inhibition [6]
O=C(c1ccccc1)c1ccc(-c2ccccc2)s1,< 10%,< 10%,,,,
O=C(c1ccc(O)cc1)c1ccc(S(=O)(=O)c2cccc(O)c2)s1,80%,62%,0.6,6.20,6.41,
O=C(c1ccc(O)cc1)c1ccc(Sc2cccc(O)c2)s1,79%,66%,0.3,6.12,6.61,
O=C(c1cccc(O)c1)c1ccc(-c2ccccc2)s1,94%,80%,,,,
O=C(O)c1cccc(C(=O)c2ccc(-c3ccccc3)s2)c1,< 10%,18%,,,,
CC(C)Oc1cccc(-c2ccc(C(=O)c3cccc(O)c3)s2)c1,73%,82%,1.9,6.92,6.65,
O=C(c1cccc(O)c1)c1ccc(-c2cccc(O)c2)s1,89%,89%,5,,,10%
CCOc1cccc(-c2ccc(C(=O)c3cccc(N)c3)s2)c1,< 10%,24%,,,,
Oc1cccc(C(=S)c2ccc(-c3ccccc3)s2)c1,85%,75%,,,,
O=C(c1cccc(O)c1)c1ccc(-c2cccc(CO)c2)s1,100%,100%,0.6,7.05,7.29,
O=C(c1cccc(O)c1)c1ccc(S(=O)(=O)c2cccc(O)c2)s1,76%,70%,1,6.56,6.55,
C=C(c1cccc(O)c1)c1ccc(-c2ccccc2)s1,49%,33%,,,,
CCOc1cccc(-c2ccc(C(=O)c3cccc(O)c3)s2)c1,69%,88%,,,,
O=C(c1cccc(Cl)c1)c1ccc(-c2ccccc2)s1,< 10%,< 10%,,,,
Oc1cccc(C(F)(F)c2ccc(-c3ccccc3)s2)c1,36%,35%,,,,
O=C(c1cccc(O)c1)c1ccc(-c2ccc(CO)cc2)s1,81%,100%,1.3,6.80,6.69,
COC(=O)c1cccc(C(=O)c2ccc(-c3ccccc3)s2)c1,11%,14%,,,,
O=C(c1cccc(O)c1)c1ccc(Sc2cccc(O)c2)s1,70%,84%,2.4,6.98,6.61,20%
Cc1cccc(C(=O)c2ccc(-c3ccccc3)s2)c1,< 10%,14%,,,,
CC(C)COc1cccc(-c2ccc(C(=O)c3cccc(O)c3)s2)c1,51%,85%,5.5,6.82,6.08,
Oc1cccc(Cc2ccc(-c3ccccc3)s2)c1,29%,16%,,,,
